The source of these data is ChEMBL document CHEMBL1148362 (J Med Chem, 2004).

Bounds are passed on as bounds.

One experiment relates to CCRF-CEM. The experiment in a line: Inhibition of cell growth in CEM leukemia T cells was determined. In kind it is functional. To be noted: Homo sapiens.
The subject of another experiment is Jurkat. Description: Inhibition of IL-2 production was determined in Jurkat cells after PMA/PHA activation by Enzyme immunoassay. In kind it is functional, cell-based. To be noted: Homo sapiens. In short, it runs like this: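 Human Jurkat leukemia T-cells exposed to test agents 30 min before PMA activation. Cell-free supernatants collected after 24 h and total IL-2 quantified by competitive enzyme immunoassay. Dose–response tested up to 10 μM. IC50 derived. PDTC control included in all experiments.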

For the next experiment, the system named is THP-1. Description: Inhibition of TNF-alpha production was determined in THP-1cells after LPS activation by Enzyme immunoassay. In kind it is functional, cell-based. To be noted: Homo sapiens. In short, it runs like this:
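Human monocytic THP-1 cells treated 30 min before LPS activation, then incubated 3 h. TNF-α in the output measured by competitive enzyme immunoassay and IC50 derived. Values are mean of two experiments with standard deviation. PDTC served as control.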

Experiment [1] has as its system Nuclear factor NF-kappa-B (Homo sapiens). The experiment in a line: Inhibition of DNA binding of NF-uM) PMA/PHA activated Jurkat cells; No significant inhibition.

A word on the GI50: it is the concentration giving 50% growth inhibition. Usually IC50 stands for the midpoint of a concentration-inhibition curve. As for `NC1=NC(=O)/C(=C2\CCNC(=O)c3[nH]c(Br)cc32)N1` [HYMENIALDISINE], the GI50 with CCRF-CEM came out at 1610 nM. Further, the 50% inhibitory concentration (IC50) in the experiment with Jurkat turned out to be 2410 nM; in the experiment on THP-1, 1360 nM.

As to `Nc1nc(C2=C3C(=Nc4ccccc43)C(=O)NCC2)c(O)[nH]1`, halving of growth with CCRF-CEM (GI50) required 1730 nM. Also, the IC50 worked out at 3550 nM in the experiment on Jurkat and 8160 nM in the experiment with THP-1.

In the experiment on CCRF-CEM, `Cn1c2c(c3ccccc31)/C(=C1\N=C(N)NC1=O)CCNC2=O` registered a GI50 of 14300 nM. The IC50 in the experiment with Jurkat and in the experiment on THP-1 was above 10000 nM in each case. In experiment [1], the inhibition result is “No effect”.
